We go through two compounds from ChEMBL document CHEMBL4819003, “Optimization of novel oxidative DIMs as Nur77 modulators of the Nur77-Bcl-2 apoptotic pathway” (Eur J Med Chem, 2021).

The nature of data set [1]: Clearance in male Sprague-Dawley rat at 0.5 mg/kg, iv measured for 36 hrs by LC-MS/MS analysis. Conditions: in vivo. The data set is classed as ADME, organism-based.
Data set [2] is described as follows: Half life in female Sprague-Dawley rat at 5 mg/kg, po measured for 36 hrs by LC-MS/MS analysis. The settings on record: in vivo. The data set is classed as ADME, organism-based.
Data set [3] can be described thus: Half life in male Sprague-Dawley rat at 5 mg/kg, po measured for 36 hrs by LC-MS/MS analysis. The data set is classed as ADME, organism-based. The settings on record: in vivo.
The nature of data set [4]: MRT(0 to t) in female Sprague-Dawley rat at 5 mg/kg, po measured for 36 hrs by LC-MS/MS analysis. The format is ADME, organism-based. The settings on record: in vivo.
The nature of data set [5]: Half life in female Sprague-Dawley rat at 0.5 mg/kg, iv measured for 36 hrs by LC-MS/MS analysis. The data set is classed as ADME, organism-based. Conditions: in vivo.
Data set [6] can be described thus: MRT(0 to t) in male Sprague-Dawley rat at 5 mg/kg, po measured for 36 hrs by LC-MS/MS analysis. The settings on record: in vivo. The format is ADME, organism-based. The method, boiled down: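 Sprague-Dawley rats (200–220 g), three males and three females per route group. Dosed 5 mg/kg orally or 0.5 mg/kg IV as a solution in DMSO/T-80/H2O (1:5:94 by volume). Heparinized blood was drawn from 5 min to 36 h after IV and 1–36 h after oral dosing. Plasma was protein-precipitated with methanol (2% HCl) plus carbamazepine internal standard and assayed by LC-MS/MS. Parameters were taken from concentration-time data; n = 3 per sex, mean ± SD.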

A further data set relates to MEF. Nature of the data set: Induction of apoptosis in mouse MEF cells lacking Nur77 assessed as PARP cleavage at 0.5 uM measured after 6 hrs by western blot assay. The format is functional, cell-based. In outline:
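Wild-type, Nur77−/− or Bcl-2−/− mouse embryonic fibroblasts grown in DMEM with 10% FBS and treated with 0.5 µM for 6 h. PARP cleavage detected by western blot, primary antibodies at 1:1000, ECL.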

A short description of data set [7]: Clearance in male/female Sprague-Dawley rat at 0.5 mg/kg, iv measured for 36 hrs by LC-MS/MS analysis. The format is ADME, organism-based. The settings on record: both, in vivo.
The nature of data set [8]: Toxicity in mammary tumor MMTV-PyMT mouse model assessed as changes in body weight at 3 mg/kg, po administered daily for 14 days. The format is organism-based. The settings on record: in vivo, 336 h, time 14 day. In outline:
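Female MMTV-PyMT transgenic mice (FVB/N background), 12 weeks old, randomized n = 6 per group. They received daily oral gavage of 3 mg/kg for 14 days. Drug was dissolved in DMSO and diluted with saline containing 5.0% Tween-80 to 3 mg/mL final. Body weight was recorded after 14 days against untreated controls, mean ± SD.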

For a further data set, the system named is Mus musculus. The data set is described as follows: Antitumour activity against FVB/N mammary tumor MMTV-PyMT mouse model assessed as inhibition of tumour growth at 3 mg/kg, po administered daily for 14 days. The format is functional, organism-based. Conditions: time 14.0 day. In outline: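 Female MMTV-PyMT transgenic mice (FVB/N background), 12 weeks old, randomized n = 6 per group; daily oral gavage 3 mg/kg for 14 days. Dosing solution: DMSO stock diluted in normal saline with 5.0% (V/V) Tween-80 to 3 mg/mL. Tumours weighed at end; mean ± SD, Student's t-test versus untreated controls.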

For data set [9], the system named is HCT-116. Nature of the data set: Induction of apoptosis in human HCT-116 cells assessed as PARP cleavage at 0.5 uM measured after 6 hrs by western blot assay relative to Di(1H-indol-3-yl)(4-(trifluoromethyl)phenyl)methylium methanesulfonate. The data set is classed as functional. The method, boiled down: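 HCT116 cells grown in RPMI-1640 with 10% FBS, exposed to 0.5 μM compound for 6 h. Lysates run on SDS-PAGE and blotted for PARP and cleaved PARP (primary antibodies 1:1000, ECL detection). The cleaved-PARP/PARP band intensity ratio was expressed relative to the reference compound set to 1. Mean ± SD, n = 3.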

The nature of data set [10]: AUC (0 to t) in male/female Sprague-Dawley rat at 5 mg/kg, po measured for 36 hrs by LC-MS/MS analysis. The format is ADME, organism-based. Also on record: dose 5 mg/kg, time 36 hrs. Conditions: both, in vivo. In outline:
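Four Sprague-Dawley rats per route (2 male, 2 female; 200–220 g) received 0.5 mg/kg IV or 5 mg/kg PO in DMSO/Tween-80/water (1:5:94). Heparinized blood was taken at 5 min–36 h after IV dosing and at 0.5, 1, 3, 4, 6, 8, 10, 12, 24 and 36 h after oral dosing. Methanol (2% HCl) precipitation with carbamazepine internal standard preceded LC-MS/MS; values are mean ± SD.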

Data set [11] has as its target T1, Nuclear receptor subfamily 4immunitygroup A member 1 (Homo sapiens, UniProt P22736). The data set is described as follows: Modulation of Myc-Nur77 (unknown origin) transfected in human HEK293T cells assessed as induction of Myc-Nur77 mitochondrial targeting by measuring increase in Myc-Nur77 accumulation in mitochondria at 0.5 uM measured after 2 hrs by western blot analysis. Conditions: filed as modulator. In outline: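 HEK293T cells transfected with Myc-Nur77 were exposed to 0.5 μM compound for 2 h. Cells were homogenised in sucrose Buffer D; 500 g then 5000 g spins gave a mitochondrial pellet. Whole-cell and mitochondrial fractions were western blotted for Myc-Nur77, with PARP and Tom20 as fraction-purity markers.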
(In general: A western blot detects proteins with antibodies after separation by electrophoresis.)

Data set [12] deals with T1, Nuclear receptor subfamily 4immunitygroup A member 1. The data set is described as follows: Modulation of GFP-Nur77-LBD (unknown origin) transfected in human HEK293T cells co-transfected with Flag-tagged Bcl2 assessed as interaction of Nur77 with Bcl2 in mitochondria at 0.5 uM measured after 2 hrs by confocal microscopy. Conditions: filed as modulator. In outline:
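HEK293T cells were lipofectamine-cotransfected with Flag-Bcl-2 and GFP-Nur77 or GFP-Nur77-LBD, then given 0.5 μM compound for 2 h. Cells were fixed in 4% paraformaldehyde, permeabilised with 0.1% Triton X-100, blocked in 1% BSA and stained with anti-Flag plus DAPI. Mitochondrial colocalisation with Bcl-2 was read by confocal microscopy.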

A further data set deals with BT-549. The data set is described as follows: Induction of apoptosis in human BT-549 cells assessed as PARP cleavage at 0.5 uM measured after 6 hrs by western blot assay. The data set is classed as functional, cell-based. The method, boiled down: (§1)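 Cells exposed to 0.5 µM for 6 h. Lysates resolved by SDS-PAGE and blotted to PVDF, blocked in 5% milk/TBST, probed with primary antibodies at 1:1000, ECL detection. Apoptosis scored as the densitometric ratio of cleaved PARP band to intact PARP band; mean ± SD, n = 3.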

Data set [13] can be described thus: Selectivity index, ratio of IC50 for human NCM460 cells to IC50 for human SW-620 cells.
For data set [14], the system named is HCT-116. Nature of the data set: Induction of apoptosis in human HCT-116 cells assessed as PARP cleavage at 0.5 uM measured after 6 hrs by western blot assay. The format is functional, cell-based. The method, boiled down:
as §1

The next data set relates to MDA-MB-231. Nature of the data set: Induction of apoptosis in human MDA-MB-231 cells assessed as PARP cleavage at 0.5 uM measured after 6 hrs by western blot assay. The format is functional, cell-based. The method, boiled down: as §1
Data set [15] concerns the target T1, Nuclear receptor subfamily 4immunitygroup A member 1. The data set is described as follows: Modulation of Myc-Nur77-LBD (unknown origin) transfected in human HEK293T cells assessed as induction of Myc-Nur77 mitochondrial targeting by measuring increase in Myc-Nur77 accumulation in mitochondria at 0.5 uM measured after 2 hrs by Mito-tracker dye based confocal microscopy method. The settings on record: filed as modulator. The method, boiled down:
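HEK293T cells transfected with Myc-Nur77-LBD were given 0.5 μM compound for 2 h, stained with Mito-Tracker and immunostained. Nur77 mitochondrial localisation was visualised by confocal microscopy.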

Data set [16] is described as follows: Half life in male/female Sprague-Dawley rat at 0.5 mg/kg, iv measured for 36 hrs by LC-MS/MS analysis. The data set is classed as ADME, organism-based. Conditions: both, in vivo.

Activity calls are given as the source filed them. The rule behind the calls is not given here.

T1 sequence (P22736 whole entry): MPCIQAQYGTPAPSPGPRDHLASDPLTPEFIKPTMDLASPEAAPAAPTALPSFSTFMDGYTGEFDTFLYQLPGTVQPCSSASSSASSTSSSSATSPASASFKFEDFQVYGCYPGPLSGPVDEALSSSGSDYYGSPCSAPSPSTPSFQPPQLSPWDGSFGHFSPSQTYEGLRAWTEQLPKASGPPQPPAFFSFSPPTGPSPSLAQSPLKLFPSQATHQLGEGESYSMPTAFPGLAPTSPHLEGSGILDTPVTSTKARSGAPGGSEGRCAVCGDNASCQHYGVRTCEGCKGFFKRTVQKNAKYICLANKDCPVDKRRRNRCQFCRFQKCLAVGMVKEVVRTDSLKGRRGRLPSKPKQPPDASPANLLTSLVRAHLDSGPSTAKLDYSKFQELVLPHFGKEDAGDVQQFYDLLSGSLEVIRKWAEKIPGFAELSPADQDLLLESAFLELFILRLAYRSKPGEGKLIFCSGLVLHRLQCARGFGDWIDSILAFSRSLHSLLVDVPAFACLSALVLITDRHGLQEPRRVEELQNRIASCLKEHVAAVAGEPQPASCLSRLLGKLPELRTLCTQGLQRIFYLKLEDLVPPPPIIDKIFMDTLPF

Broadly, the clearance is the volume of plasma or blood freed of the substance per unit of time. A high value points to a high capacity for elimination. As a reminder, the half-life is the time in which the quantity being followed falls by half. The low end stands for rapid decline, the high end for slow decline. As usually defined, the MRT last is the average time that molecules of a dose stay in the body. Regarding `CS(=O)(=O)[O-].FC(F)(F)c1ccc([C+](c2c[nH]c3ccccc23)c2c[nH]c3ccccc23)cc1`, the clearance in data set [1] is 7.5 mL/min/kg. Moreover, the half-life in data set [2] is 409 min; in [3], 317 min; in [5], 355 min. The MRT last at 36 h was found to be 14.5 h in data set [4] and 12.3 h in data set [6].
Usually AUC(0-t) stands for exposure summed from dosing to a finite time, without extrapolation to infinity. On to `CS(=O)(=O)[O-].Cn1cc([C+](c2ccc(C(F)(F)F)cc2)c2c[nH]c3ccccc23)c2ccccc21`, for which the result with MEF was inactive. In data set [7], this compound had a clearance of 17 mL/min/kg. In addition, the Activity result in [8] is given as “Non-Toxic”. Further, the result (in the data set on Mus musculus; in data set [11]; in data set [12]; with BT-549; in the data set with HCT-116 [14]; with MDA-MB-231) was Active. Further, the result in [15] was Active. Besides, the “fold change (FC)” value in the data set with HCT-116 [9] was 13.54. The AUC(0-t) at 36 h in [10] was 734 ng·h/mL. Further, the “Ratio IC50” value in data set [13] amounted to 50. In addition, the half-life in [16] was 160 min.
